Assay results reported in paper PMC3115796 (The Journal of Cell Biology, 2011).

B1: GFP–CLIP-170-N: amino acids 4–309 of the rat CLIP-170 (protein)
chain: LKPSGLKAPTKILKPGSTALKTPAAAAAPLEKTVPSEKASGPPSSETQEEFVDDFRVGERVWVNGNKPGFIQFLGETQFAPGQWAGIVLDEPIGKNDGSVAGVRYFQCEPLKGIFTRPSKLTRKVQAEDEANGLQTAHARAASPLSTAAATMVSSSPATPSNIPQKPSQPVAKETSATPQISNLTKTASESISNLSEAGSVKKGERELKIGDRVLVGGTKAGVVRFLGETDFAKGEWCGVELDEPLGKNDGAVAGTRYFQCQPKYGLFAPVHKVTKIGFPSTTPAKAKAAAVRRVMATTPASLKRS
modifications: left off: GFP, end not stated, kept
B2: GFP-SLAIN1: GFP-tagged SLAIN1 (protein)
chain: MMAEQVKCASPVAASGAGPGPVVNAELEVKKLQELVRKLEKQNEQLRSRAASAAAAPHLLLLQPPPPSAPPPAGACSPLATHRAPASTTSPGPGALGPAFPGTYCLPSPAPSLLCSLQPADAPFVYSKPAAGFFGGGGSPEPGTAGTPPGEAATPPLPPPTLLDEVEPLDLESLAAWSEEDDYTWLYVGSSKTFTSPEKSPSPLQWCRHVLDNPTPEMEAARRSLRFRLEQGYTSRGSPLSPQSSIDSELSTSELEDDSISMGYKLQDLTDVQIMARLQEESLRQDYASTSASVSRNSSSVSLSSGKKGTCSDQEYDRYSLEDEEEFDHLPPPQPRLPRCSPFQRGIPHSQTFSSIRDCRRSPSTQYFPSNNFQQPQYYPPQAQTADQQPNRTNGDKLRRSMPNLARMPSTAAASSNLSSPVTVRSSQSFDSSLHGAGSGVSRVPSCIPSPGQIQHRVHSVGHFPVPIRQPLKATAYVSPTVQGSSSSGSSGSSGGSGSGMPLSNGTQLYSTTGIPTPNKAAASGILGRSALPRPSLAINGSNLPRSKIAQPVRSFLQPPKPLSSLSTLRDGNWRDGCY
modifications: left off: GFP, end not stated, kept

Experiments:
[1] = tested on: SLAIN2 C terminus / full-length CLIP-170; assay: GST-SLAIN2 pull-down of CLIPs and full-length CLIP-170; type: binding
[2] = tested on: MT plus ends in HeLa cells; assay: MT plus end tracking, live-cell imaging; type: cell-based; conditions: live or fixed cells
Outline: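 HeLa cells were grown in 45% DME, 45% Ham's F10 and 10% fetal calf serum. Live imaging used TIRF/widefield at 37°C in a stage-top incubator in culture medium (100× 1.49 NA objective, EMCCD, 0.065 µm/pixel). For fixed cells, −20°C methanol was applied for 15 min, with a 15-min 4% PFA postfix for SLAIN1/2 and EB1 staining, followed by immunofluorescence on a widefield microscope.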

Molecule	association with SLAIN2 C terminus [1]	MT plus end tracking / localization (in words) [2]
B1	associated with the SLAIN2 C terminus	
B2		colocalized with EB-positive MT ends
